Assay results collected from several papers.
Each line is one published result; the experiments were not run side by side.
Target: RAC-beta serine/threonine-protein kinase (AKT2, Homo sapiens, UniProt P31751)

COc1cc(F)ccc1-c1ncnc(Nc2cccc(C[S@](C)(=N)=O)c2)n1
activity vs control (enzyme activity; inhibitor; 10 µM): 112%

Cc1cnc(NC2CCOCC2)nc1-n1cnc(C(=O)NC(CN)c2cc(F)cc(Cl)c2)c1 (stereo not drawn)
remaining activity (enzyme activity; inhibitor; radiometric; 1 µM): 92%

Cc1ccc(C(=O)Nc2ccc(CN3CCN(C)CC3)c(C(F)(F)F)c2)cc1C#Cc1cnc2cccnn12
remaining activity (enzyme activity; inhibitor; 23.5 nM): 95%

Cc1ccc(Nc2nccc(N(C)c3ccc4c(C)n(C)nc4c3)n2)cc1S(N)(=O)=O
remaining activity (enzyme activity; inhibitor; 0.5 µM): 107%

CC/C(=N\NC(=O)NCc1cccc(O)c1)c1ccc(O)c(C)c1O
inhibition (enzyme activity; inhibitor; 0.1 µM): 0.2%

COc1ccc2c(c1)O[C@H](c1ccc(OC)c(OC)c1)C[C@@H]2NC(=O)C1(c2ccc3c(c2)OC(F)(F)O3)CC1
remaining binding (cell-free assay; competition with immobilised ligand; 1 µM): 96%

COc1cc(Nc2cnc(C#N)c(O[C@H](C)CN(C)C)n2)ncc1-c1cnn(C)c1
remaining activity (enzyme activity; inhibitor; radiometric; 10 µM): 67%

O=S(=O)(NCCNC/C=C/c1ccc(Br)cc1)c1cccc2cnccc12
remaining signal (cell-free assay; 0.5 µM): 75.4%

Cn1c(=O)n(-c2ccc(C(C)(C)C#N)cc2)c2c3cc(-c4cnc5ccccc5c4)ccc3ncc21
remaining activity (enzyme activity; inhibitor; 10 µM): 106%

Cc1ccc(-n2nc(C(C)(C)C)cc2NC(=O)Nc2ccc(OCCN3CCOCC3)c3ccccc23)cc1
inhibition (enzyme activity; inhibitor; 10 µM): -15%

O=C(NCc1ncc(C(F)(F)F)cc1Cl)c1ccc2c(c1)C1(CCS(=O)(=O)CC1)[C@H](C1CC1)N2S(=O)(=O)c1ccc(F)cc1
remaining binding (cell-free assay; competition with immobilised ligand; 1 µM): 100%

CC(C)(C)C(=O)c1sc(NC2CCCCC2)nc1N
remaining activity (enzyme activity; inhibitor; 10 µM): 83%

CC(C)c1ccc(NC(=O)c2cccs2)c(-c2nc3ccccc3[nH]c2=O)c1
activity vs control (enzyme activity; inhibitor; 1 µM): 102%

CC(C)(O)[C@H]1CC[C@H](Nc2ccc3ncc(-c4cccc(C(F)(F)F)c4)n3n2)CC1
remaining activity (enzyme activity; inhibitor; 1 µM): 102%

Cc1c(C(=O)O)cc(-c2ccc(C3CCNCC3)cc2)c2ccc(-c3ccc(C(F)(F)F)cc3)cc12
remaining binding (binding; competition with immobilised ligand; 1 µM): 100%

N#CCCc1ccc2c(c1)-c1[nH]c3ccc([N+](=O)[O-])cc3c1CC(=O)N2
remaining signal (cell-free assay; 0.5 µM): 100%

CSc1cccnc1N1CCN(Cc2nc3ccccc3[nH]2)CC1
remaining binding (cell-free assay; competition with immobilised ligand; 1 µM): 98%

Cc1ccc(NC(=O)c2ccc(C)c(C(F)(F)F)c2)cc1C#Cc1nn(C2CCC(O)CC2)c2ncnc(N)c12 (stereo not drawn)
remaining signal (cell-free assay; 10 µM): 127%

O=C1Nc2ccc(Cl)cc2C1=Cc1cc(Cl)c(O)c(Cl)c1
remaining signal (cell-free assay; 0.5 µM): 93.9%

CCC(=O)N[C@H]1CC[C@@H](C(=O)N(C)c2ccc(-c3nc4ccccc4o3)cc2)C1
remaining binding (cell-free assay; competition with immobilised ligand; 1 µM): 89%

COc1cc(/C=C/C(=O)CC(=O)/C=C/c2ccc(O)c(OC)c2)ccc1O
activity vs control (enzyme activity; inhibitor; 1 µM): 70%

O=C(NS(=O)(=O)c1ccc(NCC2CCOCC2)c([N+](=O)[O-])c1)c1ccc(N2CCN(Cc3ccc(C(F)(F)F)cc3-c3ccc(Cl)cc3)CC2)cc1Oc1cnc2[nH]ccc2c1
remaining binding (cell-free assay; competition with immobilised ligand; 1 µM): 100%

CN(c1ncccc1CNc1nc(Nc2ccc3c(c2)CC(=O)N3)ncc1C(F)(F)F)S(C)(=O)=O
inhibition (enzyme activity; inhibitor; 1 µM): 1.6%

CCCOc1ccc(OC)c(F)c1C(=O)c1ccc(C(=O)N[C@@H]2CNC[C@H]2NC(=O)c2ccc3[nH]ncc3c2)cc1
remaining activity (enzyme activity; inhibitor; 10 µM): 49%

CC(C)(C)c1nc(-c2cccc(NS(=O)(=O)c3c(F)cccc3F)c2F)c(-c2ccnc(N)n2)s1
remaining activity (enzyme activity; inhibitor; radiometric; 1 µM): 91%

CCCS(=O)(=O)Nc1ccc(F)c(C(=O)c2c[nH]c3ncc(-c4ccc(Cl)cc4)cc23)c1F
inhibition (enzyme activity; inhibitor; 1 µM): < 10%

C[C@H](c1cccc(C#N)c1)n1cc(Cl)cc(C(N)=O)c1=N
remaining binding (cell-free assay; competition with immobilised ligand; 1 µM): 100%

O=C(Nc1cnn(-c2csc(C(=O)NC3COC3)c2)c1)Nc1c(F)cccc1Cl
remaining activity (enzyme activity; inhibitor; 5 µM): 104%

O=S(=O)(NC1CCC(c2cc(F)ccc2F)(S(=O)(=O)c2ccc(Cl)cc2)CC1)C(F)(F)F (stereo not drawn)
remaining binding (cell-free assay; competition with immobilised ligand; 1 µM): 99%

COc1cc2ncnc(Nc3ccc(Oc4ccccc4)c(C)c3C)c2cc1OC
inhibition (enzyme activity; inhibitor; 1 µM): 1%
